# How the values were obtained:
# [1] = Inhibition of chymotrypsin-like activity of human 20s proteasome beta 5 subunit assessed as hydrolysis of fluorogenic substrate
# [2] = test system: SK-OV-3; test: Cytotoxicity against human SKOV3 cells after 72 hrs by MTT assay; format: functional, cell-based; settings: SK-OV-3, 72 h
# Summary of the method: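 SKOV-3 cells were cultured in McCoy's 5A with 10% FBS at 37 °C, 5% CO2. MTT added from a 5 mg/mL solution for 4 h at 37 °C. Formazan dissolved in DMSO, absorbance measured at 540 nm.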
# [3] = test system: KB; test: Cytotoxicity against human KB cells after 72 hrs by MTT assay; format: functional, cell-based
# Summary of the method: (§1)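 BGC-823, KB, NCI-H460, HepG2 and SW-480 cells were maintained in RPMI 1640 with 10% FBS at 37 °C, 5% CO2. MTT added from a 5 mg/mL solution for 4 h at 37 °C. Formazan dissolved in DMSO after centrifugation, A540 read.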
# [4] = test system: HeLa; test: Cytotoxicity against human HeLa cells after 72 hrs by MTT assay; format: functional, cell-based
# Summary of the method: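 HeLa cells were cultured in EMEM with 10% FBS at 37 °C, 5% CO2. MTT added from a 5 mg/mL solution for 4 h at 37 °C. Plates centrifuged, formazan dissolved in DMSO, A540 read.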
# [5] = test system: A549; test: Cytotoxicity against human A549 cells after 72 hrs by MTT assay; format: functional, cell-based; settings: A549, 72 h
# Summary of the method: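 A549 cells were cultured in F12-K with 10% FBS at 37 °C, 5% CO2. MTT from a 5 mg/mL solution added for 4 h at 37 °C. Medium removed after centrifugation, formazan taken up in DMSO, read at 540 nm.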
# [6] = test system: NCI-H460; test: Cytotoxicity against human H460 cells after 72 hrs by MTT assay; format: functional, cell-based; settings: NCI-H460, 72 h; summary of the method: as §1
# [7] = test system: HL-60; test: Cytotoxicity against human HL60 cells after 72 hrs by MTT assay; format: functional, cell-based; settings: HL-60, 72 h
# Summary of the method: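 HL-60 cells grown in IMDM with 20% FBS at 37 °C, 5% CO2. MTT added from a 5 mg/mL solution for 4 h at 37 °C. Plates centrifuged, medium discarded, formazan dissolved in DMSO, absorbance read at 540 nm.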
# [8] = test system: BGC-823; test: Cytotoxicity against human BGC823 cells after 72 hrs by MTT assay; format: functional, cell-based; settings: BGC-823, 72 h; summary of the method: as §1
# [9] = test system: U-266; test: Cytotoxicity against human U266 cells after 72 hrs by MTT assay; format: functional, cell-based; settings: U-266, 72 h
# Summary of the method: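 U266 myeloma cells were grown in RPMI 1640 with 15% FBS at 37 °C, 5% CO2. MTT added from a 5 mg/mL solution for 4 h at 37 °C. Plates centrifuged, formazan dissolved in DMSO, absorbance at 540 nm.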
# [10] = test system: SW480; test: Cytotoxicity against human SW480 cells after 72 hrs by MTT assay; format: functional, cell-based; settings: SW480, 72 h; summary of the method: as §1
# [11] = test system: HepG2; test: Cytotoxicity against human HepG2 cells after 72 hrs by MTT assay; format: functional, cell-based; settings: HepG2, 72 h; summary of the method: as §1
Compound,IC50 [1] [nM],further results
CC(C)C[C@H](NC(=O)OC(C)(C)C)C(=O)N[C@@H](Cc1ccccc1)B1O[C@@H]2C[C@@H]3C[C@@H](C3(C)C)[C@]2(C)O1,120,
CC(C)C[C@H](NC(=O)[C@H](Cc1ccc2ccccc2c1)NC(=O)C1CCCc2ccccc21)B1O[C@@H]2C[C@@H]3C[C@@H](C3(C)C)[C@]2(C)O1 (some centres not stated),7.63,
CC(C)C[C@H](NC(=O)[C@H](Cc1c[nH]c2ccccc12)NC(=O)OCc1ccccc1)B1O[C@@H]2C[C@@H]3C[C@@H](C3(C)C)[C@]2(C)O1,41.2,
CC(C)C[C@@H](NC(=O)[C@H](Cc1ccccc1)NC(=O)c1cccc2c1CCCC2)B(O)O,9.19,
Cc1ccc(C[C@H](NC(=O)[C@H](CC(C)C)NC(=O)OC(C)(C)C)B2O[C@@H]3C[C@@H]4C[C@@H](C4(C)C)[C@]3(C)O2)cc1,471,
CCC(C)[C@H](NC(=O)C1CCCc2ccccc21)C(=O)N[C@@H](CC(C)C)B1O[C@@H]2C[C@@H]3C[C@@H](C3(C)C)[C@]2(C)O1 (some centres not stated),17.2,
CC(C)C[C@H](NC(=O)[C@@H](NC(=O)c1cccc2c1CCCC2)C(C)C)B1O[C@@H]2C[C@@H]3C[C@@H](C3(C)C)[C@]2(C)O1,6.96,
CC(C)C[C@@H](NC(=O)[C@H](Cc1ccccc1)NC(=O)c1cnccn1)B(O)O,700,
CC(C)C[C@@H](NC(=O)[C@H](Cc1ccccc1)NC(=O)C1CCCc2ccccc21)B(O)O (some centres not stated),2290,
CC(C)C[C@H](NC(=O)[C@H](CC(C)C)NC(=O)C1CCCc2ccccc21)B1O[C@@H]2C[C@@H]3C[C@@H](C3(C)C)[C@]2(C)O1 (some centres not stated),14.2,
CC(C)C[C@H](NC(=O)[C@H](Cc1ccc2ccccc2c1)NC(=O)[C@H]1CCCc2ccccc21)B1O[C@@H]2C[C@@H]3C[C@@H](C3(C)C)[C@]2(C)O1,6.12,
Cc1ccc(C[C@H](NC(=O)[C@H](Cc2ccccc2)NC(=O)[C@H]2CCCc3ccccc32)B2O[C@@H]3C[C@@H]4C[C@@H](C4(C)C)[C@]3(C)O2)cc1,6.7,
CC(C)(C)OC(=O)N[C@@H](Cc1ccc(O)cc1)C(=O)N[C@@H](Cc1ccccc1)B1O[C@@H]2C[C@@H]3C[C@@H](C3(C)C)[C@]2(C)O1,114,
CC(C)C[C@H](NC(=O)[C@@H](NC(=O)C1CCCc2ccccc21)C(C)C)B1O[C@@H]2C[C@@H]3C[C@@H](C3(C)C)[C@]2(C)O1 (some centres not stated),39,
CCCC[C@H](NC(=O)[C@H](Cc1ccccc1)NC(C)=O)B1O[C@@H]2C[C@@H]3C[C@@H](C3(C)C)[C@]2(C)O1,8.46,
CC(C)C[C@H](NC(=O)[C@H](Cc1ccccc1)NC(=O)c1cnccn1)B(O)O [BORTEZOMIB],,IC50 [2]: 130 nM; IC50 [3]: 59.5 nM; IC50 [4]: 92 nM; IC50 [5]: 255 nM; IC50 [6]: 115 nM; IC50 [7]: 5.5 nM; IC50 [8]: 880 nM; IC50 [9]: 2.45 nM; IC50 [10]: 50 nM; IC50 [11]: 37.5 nM
CCC[C@H](NC(=O)[C@H](CC(C)C)NC(=O)OC(C)(C)C)B1O[C@@H]2C[C@@H]3C[C@@H](C3(C)C)[C@]2(C)O1,49.5,
CC(C)C[C@H](NC(=O)[C@H](Cc1ccc(O)cc1)NC(=O)OC(C)(C)C)B1O[C@@H]2C[C@@H]3C[C@@H](C3(C)C)[C@]2(C)O1,16.4,
CC1(C)[C@@H]2C[C@H]3OB([C@H](Cc4ccccc4)NC(=O)[C@H](Cc4ccccc4)NC(=O)[C@H]4CCCc5ccccc54)O[C@@]3(C)[C@H]1C2,5.24,

# Further lines, with some results ahead:
IC50 [1] [nM],Compound,further results
1.92,CCCC[C@H](NC(=O)[C@H](Cc1ccccc1)NC(=O)[C@H]1CCCc2ccccc21)B1O[C@@H]2C[C@@H]3C[C@@H](C3(C)C)[C@]2(C)O1,
3.34,Cc1ccc(C[C@H](NC(=O)[C@H](Cc2c[nH]c3ccccc23)NC(=O)OCc2ccccc2)B2O[C@@H]3C[C@@H]4C[C@@H](C4(C)C)[C@]3(C)O2)cc1,
4.37,O=C(N[C@@H](Cc1ccccc1)C(=O)N[C@@H](Cc1ccc(F)cc1)B(O)O)c1cnccn1,
1.6,CC(C)C[C@H](NC(=O)[C@H](Cc1ccccc1)NC(=O)c1cccc2c1CCCC2)B(O)O,IC50 [2]: 60 nM; IC50 [3]: 9.8 nM; IC50 [4]: 23.2 nM; IC50 [5]: 40.5 nM; IC50 [6]: 21.5 nM; IC50 [7]: 9.25 nM; IC50 [8]: 1210 nM; IC50 [9]: 2.95 nM; IC50 [10]: 30 nM; IC50 [11]: 13.1 nM
1.2,CC(C)C[C@H](NC(=O)[C@H](Cc1ccccc1)NC(=O)[C@H]1CCCc2ccccc21)B(O)O,IC50 [2]: 40 nM; IC50 [3]: 70 nM; IC50 [4]: 37.5 nM; IC50 [5]: 38.5 nM; IC50 [6]: 36 nM; IC50 [7]: 9.55 nM; IC50 [8]: 580 nM; IC50 [9]: 2.28 nM; IC50 [10]: 30 nM; IC50 [11]: 60 nM
3.67,CC(C)C[C@H](NC(=O)[C@H](Cc1c[nH]c2ccccc12)NC(=O)C1CCCc2ccccc21)B1O[C@@H]2C[C@@H]3C[C@@H](C3(C)C)[C@]2(C)O1 (some centres not stated),
5.17,CC(C)C[C@H](NC(=O)[C@H](Cc1ccccc1)NC(=O)[C@@H]1CCCc2ccccc21)B1O[C@@H]2C[C@@H]3C[C@@H](C3(C)C)[C@]2(C)O1,
4.18,CC(C)C[C@H](NC(=O)[C@H](Cc1ccccc1)NC(=O)C1CCCc2ccccc21)B1O[C@@H]2C[C@@H]3C[C@@H](C3(C)C)[C@]2(C)O1 (some centres not stated),
1.12,CC(C)C[C@H](NC(=O)[C@H](Cc1ccccc1)NC(=O)[C@H]1CCCc2ccccc21)B1O[C@@H]2C[C@@H]3C[C@@H](C3(C)C)[C@]2(C)O1,
0.76,CC(C)C[C@H](NC(=O)[C@H](Cc1ccccc1)NC(=O)c1cccc2c1CCCC2)B1O[C@@H]2C[C@@H]3C[C@@H](C3(C)C)[C@]2(C)O1,
1.92,CC(C)C[C@H](NC(=O)[C@H](Cc1ccccc1)NC(=O)c1cnccn1)B1O[C@@H]2C[C@@H]3C[C@@H](C3(C)C)[C@]2(C)O1,
3.37,CC1(C)[C@@H]2C[C@H]3OB([C@H](Cc4ccccc4)NC(=O)[C@H](Cc4ccccc4)NC(=O)C4CCc5ccccc5C4)O[C@@]3(C)[C@H]1C2 (some centres not stated),
1.15,CC(C)C[C@H](NC(=O)[C@H](CC(C)C)NC(=O)c1cccc2c1CCCC2)B1O[C@@H]2C[C@@H]3C[C@@H](C3(C)C)[C@]2(C)O1,
3.21,CC1(C)[C@@H]2C[C@H]3OB([C@H](Cc4ccc(F)cc4)NC(=O)[C@H](Cc4ccccc4)NC(=O)c4cnccn4)O[C@@]3(C)[C@H]1C2,
1.34,CC(C)C[C@H](NC(=O)[C@H](Cc1cccc2ccccc12)NC(=O)c1cccc2c1CCCC2)B1OC2C[C@@H]3C[C@@H](C3(C)C)[C@]2(C)O1 (some centres not stated),
2.34,CC(=O)N[C@@H](Cc1ccccc1)C(=O)N[C@@H](CC(C)C)B1O[C@@H]2C[C@@H]3C[C@@H](C3(C)C)[C@]2(C)O1,
4.85,Cc1ccc(C[C@H](NC(=O)[C@H](Cc2ccccc2)NC(=O)c2cnccn2)B2O[C@@H]3C[C@@H]4C[C@@H](C4(C)C)[C@]3(C)O2)cc1,
4.26,CC(C)C[C@H](NC(=O)[C@H](Cc1cccc2ccccc12)NC(=O)C1CCCc2ccccc21)B1O[C@@H]2C[C@@H]3C[C@@H](C3(C)C)[C@]2(C)O1 (some centres not stated),
2.46,CC(C)C[C@H](NC(=O)[C@H](Cc1cccc2ccccc12)NC(=O)c1ccc2ccccc2c1)B1O[C@@H]2C[C@@H]3C[C@@H](C3(C)C)[C@]2(C)O1,
1.16,CC(C)C[C@H](NC(=O)[C@H](Cc1ccc2ccccc2c1)NC(=O)C1CCCc2ccccc21)B1OC2C[C@@H]3C[C@@H](C3(C)C)[C@]2(C)O1 (some centres not stated),
2.73,CC(=O)N[C@@H](Cc1ccccc1)C(=O)N[C@@H](Cc1ccc(C)cc1)B1O[C@@H]2C[C@@H]3C[C@@H](C3(C)C)[C@]2(C)O1,
1.26,CC1(C)[C@@H]2C[C@H]3OB([C@H](Cc4ccc(F)cc4)NC(=O)[C@H](Cc4ccccc4)NC(=O)[C@H]4CCCc5ccccc54)O[C@@]3(C)[C@H]1C2,
1.46,CC(C)C[C@H](NC(=O)[C@H](Cc1ccccc1)NC(=O)C1CCc2ccccc2C1)B1O[C@@H]2C[C@@H]3C[C@@H](C3(C)C)[C@]2(C)O1 (some centres not stated),
1.16,Cc1ccc(C[C@H](NC(=O)[C@H](Cc2ccccc2)NC(=O)C2CCc3ccccc3C2)B2O[C@@H]3C[C@@H]4C[C@@H](C4(C)C)[C@]3(C)O2)cc1 (some centres not stated),

# Reference: ChEMBL document CHEMBL1137786, “Design, synthesis, biological evaluation, and structure-activity relationship (SAR) discussion of dipeptidyl boronate proteasome inhibitors, part I: comprehensive understanding of the SAR of alpha-amino acid boronates” (J Med Chem, 2009)
